# PMC5858725 (Biochemistry, 2017)
# Where two headings read alike, the source gives them in different places.
# B1: Cys-less: C58A/C64M/C98A/C239T/C377A/C468S variant of CYP3A4 from codon-optimized synthetic gene (protein, UniProt P08684 2-503, looked up, variant C58A C64M C98A C239T C377A C468S)
# Cytochrome P450 3A4: ALIPDLAMETWLLLAVSLVLLYLYGTHSHGLFKKLGIPGPTPLPFLGNILSYHKGFAMFDMEMHKKYGKVWGFYDGQQPVLAITDPDMIKTVLVKEAYSVFTNRRPFGPVGFMKSAISIAEDEEWKRLRSLLSPTFTSGKLKEMVPIIAQYGDVLVRNLRREAETGKPVTLKDVFGAYSMDVITSTSFGVNIDSLNNPQDPFVENTKKLLRFDFLDPFFLSITVFPFLIPILEVLNITVFPREVTNFLRKSVKRMKESRLEDTQKHRVDFLQLMIDSQNSKETESHKALSDLELVAQSIIFIFAGYETTSSVLSFIMYELATHPDVQQKLQEEIDAVLPNKAPPTYDTVLQMEYLDMVVNETLRLFPIAMRLERVAKKDVEINGMFIPKGVVVMIPSYALHRDPKYWTEPEKFLPERFSKKNKDNIDPYIYTPFGSGPRNCIGMRFALMNMKLALIRVLQNFSFKPSKETQIPLKLSLGGLLQPEKPVVLKVESRDGTVSGA
# modifications: Δ3–22 truncation
# Tests used:
# [1] = system: WT CYP3A4; test: Stopped flow ligand binding kinetics, WT CYP3A4; design: species or system human; conditions: for Percentage of absorbance change observed during the fast kinetic phase / Percentage of absorbance change observed during the slow kinetic phase: 40 μM ligand
# [2] = molecular target: T1, opt-WT CYP3A4 (Homo sapiens, UniProt P08684); test: Stopped flow ligand binding kinetics, opt-WT CYP3A4; conditions: for Percentage of absorbance change observed during the fast kinetic phase / Percentage of absorbance change observed during the slow kinetic phase: 40 μM ligand
# [3] = molecular target: T2, Cys-less CYP3A4 (Homo sapiens, UniProt P08684, C239T/C377A/C468S/C58A/C64M/C98A); test: Stopped flow ligand binding kinetics, Cys-less CYP3A4; conditions: for Percentage of absorbance change observed during the fast kinetic phase / Percentage of absorbance change observed during the slow kinetic phase: 40 μM ligand
# [4] = molecular target: T1, opt-WT CYP3A4
# [5] = molecular target: T2, Cys-less CYP3A4
# [6] = system: WT CYP3A4; conditions: cited from earlier work
# [7] = molecular target: T2, Cys-less CYP3A4; test: BFC O-debenzylase activity in reconstituted system with CPR; format: biochemical; conditions: 0.1–0.6 M phosphate pH 7.4, all studied conditions; relative to WT and opt-WT
# Procedure, shortened: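 N-terminally truncated (Δ3–22) CYP3A4 carrying C58A/C64M/C98A/C239T/C377A/C468S, co-expressed with GroESL in E. coli C41(DE3). […] Lipid-free reconstitution with rat cytochrome P450 reductase. Substrate 7-benzyloxy(4-trifluoromethyl)coumarin, O-debenzylated to a fluorescent product that is read fluorimetrically.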
# [8] = system: CPR; test: Kinetics of CYP3A4 reduction with CPR; format: biochemical, rat; conditions: anaerobic
# [9] = 2 μM CYP3A4 mixed with 40 μM ligand, 0.6 M phosphate pH 7.4
# [10] = CO-saturated 0.1 M phosphate pH 7.4, 1 μM CYP3A4 and CPR, 30 μM MDZ, 100 μM NADPH
molecule,measurement,setting,value
"CC(C)C[C@H]1C(=O)N2CCC[C@H]2[C@]2(O)O[C@](NC(=O)[C@@H]3C=C4c5cccc6[nH]c(Br)c(c56)C[C@H]4N(C)C3)(C(C)C)C(=O)N12 [BEC, bromoergocryptine]",Percentage of absorbance change observed during the fast kinetic phase,[1]; 0.1 M phosphate pH 7.4,52%
same,Percentage of absorbance change observed during the slow kinetic phase,[1]; 0.1 M phosphate pH 7.4,48%
same,Percentage of absorbance change observed during the fast kinetic phase,[2]; 0.1 M phosphate pH 7.4,49%
same,Percentage of absorbance change observed during the slow kinetic phase,[2]; 0.1 M phosphate pH 7.4,51%
same,Percentage of absorbance change observed during the fast kinetic phase,[3]; 0.1 M phosphate pH 7.4,54%
same,Percentage of absorbance change observed during the slow kinetic phase,[3]; 0.1 M phosphate pH 7.4,46%
same,affinity lower than WT (from Ks),[4],1.5–2 fold
same,Kd,[4]; pH 7.4,770 ± 140 nM
same,affinity lower than WT (from Ks),[5],1.5–2 fold
same,Kd,[5]; pH 7.4,450 ± 60 nM
same,Kd,"[6]; read-out: Equilibrium Titrations, Ks, determined previously",300 nM
"Cc1ncc2n1-c1ccc(Cl)cc1C(c1ccccc1F)=NC2 [MDZ, midazolam]","Ligand Binding Kinetics, kfast",[1]; [9],3.4 ± 0.3 s⁻¹
same,"Ligand Binding Kinetics, kslow",[1]; [9],0.23 ± 0.04 s⁻¹
same,Percentage of absorbance change observed during the fast kinetic phase,[1]; 0.1 M phosphate pH 7.4,70%
same,Percentage of absorbance change observed during the slow kinetic phase,[1]; 0.1 M phosphate pH 7.4,30%
same,Percentage of absorbance change observed during the fast kinetic phase,[1]; 0.6 M phosphate pH 7.4,82%
same,Percentage of absorbance change observed during the slow kinetic phase,[1]; 0.6 M phosphate pH 7.4,18%
same,"Ligand Binding Kinetics, kfast",[2]; [9],0.26 ± 0.03 s⁻¹
same,"Ligand Binding Kinetics, kslow",[2]; [9],0.027 ± 0.004 s⁻¹
same,Percentage of absorbance change observed during the fast kinetic phase,[2]; 0.1 M phosphate pH 7.4,43%
same,Percentage of absorbance change observed during the slow kinetic phase,[2]; 0.1 M phosphate pH 7.4,57%
same,Percentage of absorbance change observed during the fast kinetic phase,[2]; 0.6 M phosphate pH 7.4,49%
same,Percentage of absorbance change observed during the slow kinetic phase,[2]; 0.6 M phosphate pH 7.4,51%
same,"Ligand Binding Kinetics, kfast",[3]; [9],0.27 ± 0.02 s⁻¹
same,"Ligand Binding Kinetics, kslow",[3]; [9],0.036 ± 0.003 s⁻¹
same,Percentage of absorbance change observed during the fast kinetic phase,[3]; 0.1 M phosphate pH 7.4,40%
same,Percentage of absorbance change observed during the slow kinetic phase,[3]; 0.1 M phosphate pH 7.4,60%
same,Percentage of absorbance change observed during the fast kinetic phase,[3]; 0.6 M phosphate pH 7.4,43%
same,Percentage of absorbance change observed during the slow kinetic phase,[3]; 0.6 M phosphate pH 7.4,57%
same,Kd,"[6]; read-out: Equilibrium Titrations, Ks, 0.1 M phosphate, determined previously",4800 nM
same,Kd,"[6]; read-out: Equilibrium Titrations, Ks, 0.6 M phosphate, determined previously",1800 nM
"CC(C)c1nc(CN(C)C(=O)N[C@H](C(=O)N[C@@H](Cc2ccccc2)C[C@H](O)[C@H](Cc2ccccc2)NC(=O)OCc2cncs2)C(C)C)cs1 [RIT, ritonavir]",Percentage of absorbance change observed during the fast kinetic phase,[1]; 0.1 M phosphate pH 7.4,70%
same,Percentage of absorbance change observed during the slow kinetic phase,[1]; 0.1 M phosphate pH 7.4,30%
"O=c1cc(C(F)(F)F)c2ccc(OCc3ccccc3)cc2o1 [BFC, 7-benzyloxy-(4-trifluoromethyl)coumarin]","BFC oxidation (debenzylation) by Cys-less CYP3A4, faster than WT and opt-WT",[7],6–8 fold
B1,"First Electron Transfer from CPR, kfast",[8]; [10],1.22 ± 0.03 min⁻¹
same,"First Electron Transfer from CPR, kslow",[8]; [10],0.22 ± 0.02 min⁻¹
same,"First Electron Transfer from CPR, percentage of absorbance change in the fast phase","[8]; CO-saturated 0.1 M phosphate pH 7.4, 30 μM MDZ",64%
